Columns and labels:
[1] = tested on: motor coordination on rotating rod; experiment: Neurotoxicity / minimal motor impairment, rotating rod; type: in vivo; conditions: rod observed 5 min, mean ± SEM, 10 mice
Procedure, shortened: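 White albino mice of either sex, 8–10 weeks, 25–35 g, were trained on a rotating rod (2.5 cm diameter, 25 cm high). After i.p. dosing (10, 30 or 50 mg/kg), motor coordination was scored over 5 min at 30 min and 4 h. Neurotoxicity meant failure to stay on the rod for 1 min. 10 mice per group; mean ± SEM.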

MCF-7 cell line = experiment: MTT cytotoxicity assay in MCF-7 cells; type: cell-based, human; conditions: 48 h, MTT
Procedure, shortened: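 MCF-7 cells grown in Eagle's MEM with 10% FBS, 1% penicillin/streptomycin, 0.1 mM non-essential amino acids, 10 μg/mL insulin and 1 mM sodium pyruvate at 37 °C, 5% CO2. Trypsin/EDTA-harvested cells were seeded at 6 × 10^4 cells/mL and incubated overnight. Test compound (1–30 μM, or a fixed 30 μM screen against doxorubicin) was applied for 48 h. MTT 0.5 mg/mL for 4 h, DMSO, A570; % inhibition and IC50.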

PTZ-induced convulsions = PTZ-induced convulsions in mice; type: in vivo; conditions: 5 mg/kg i.p., PTZ 70 mg/kg i.p., n = 10
Procedure, shortened: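 Overnight-fasted albino mice (n = 10 per group) received test compound at 5 mg/kg i.p., suspended in carboxymethylcellulose and sonicated. Controls were vehicle, PTZ alone and lamotrigine (dose-finding at 1–5 mg/kg). Clonic seizures were induced with PTZ 70 mg/kg i.p. Recorded: latency, convulsion duration, number of convulsions, protection, and a 0–6 seizure score (6 = death). Mean ± SEM; one-way ANOVA with Dunnett's test versus the PTZ group.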

“2,2′-{[6-(2,3-Dichlorophenyl)-1,2,4-triazine-3,5-diyl]bis[azanylylidene(E)methanylylidene]}diphenol Dibutyl Tin Dichloride Coordinate Complex [7b]” was tested, and the “time on Rod” value ([1]; dose 10 mg/kg i.p.) was 80.0 ± 27.6 s, the “time on Rod” value ([1]; dose 30 mg/kg i.p.) was 68.9 ± 25.7 s and the “time on Rod” value ([1]; dose 50 mg/kg i.p.) was 45.64 ± 19.3 s. For the same substance, the “IC50 ± SD” value (MCF-7 cell line; MCF-7, 1–30 μM) was “inactive”, the “% inhibition/stimulation” value (MCF-7 cell line; conc. 30 μM) was 0.00% and the “average duration of seizure” value (PTZ-induced convulsions; mean ± SEM) was 99 ± 7.1 s. The latency time (PTZ-induced convulsions; mean ± SEM) was 190.0 ± 70.1 s, the seizure score (PTZ-induced convulsions; mean ± SEM) was 12.0 ± 1.5 counts and the mortality (PTZ-induced convulsions) was 0.0 counts.
